Laboratory results published in ChEMBL document CHEMBL1649255, “Impact of novel human immunodeficiency virus type 1 reverse transcriptase mutations P119S and T165A on 4'-ethynylthymidine analog resistance profile” (Antimicrob Agents Chemother, 2009).
pEC50, pKi: −log10 of the molar value.

Key:
[1] = system: Cc1cn([C@H]2C[C@H](O)[C@@H](COP(=O)(O)OP(=O)(O)OP(=O)(O)O)O2)c(=O)[nH]c1=O; test: Ratio of Kcat to Km for HIV1 Reverse transcriptase T165A mutant; settings: Human immunodeficiency virus 1
[2] = system: Cc1cn([C@H]2C[C@H](O)[C@@H](COP(=O)(O)OP(=O)(O)OP(=O)(O)O)O2)c(=O)[nH]c1=O; test: Activity of HIV1 Reverse transcriptase T165A mutant; settings: Human immunodeficiency virus 1
[3] = system: Cc1cn([C@H]2C[C@H](O)[C@@H](COP(=O)(O)OP(=O)(O)OP(=O)(O)O)O2)c(=O)[nH]c1=O; test: Ratio of Kcat to Km for HIV1 Reverse transcriptase P119S mutant; settings: Human immunodeficiency virus 1
[4] = system: Cc1cn([C@H]2C[C@H](O)[C@@H](COP(=O)(O)OP(=O)(O)OP(=O)(O)O)O2)c(=O)[nH]c1=O; test: Activity of HIV1 Reverse transcriptase P119S mutant; settings: Human immunodeficiency virus 1
[5] = system: Human immunodeficiency virus type 1 reverse transcriptase (Human immunodeficiency virus 1), Q72547 [T165A]; test: Ratio of Ki to Km for HIV1 Reverse transcriptase T165A mutant
Method in brief: (§1)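 Steady-state inhibition of dTTP incorporation used 2.5 nM wild-type or mutant RT and 250 nM DNA/RNA 23-mer/36-mer primer/template. Apparent dTTP Km was measured across varied 4′-Ed4TTP or d4TTP to give Ki. Ki/Km(dTTP) served as the inhibition index.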

[6] = molecular target: Human immunodeficiency virus type 1 reverse transcriptase (Human immunodeficiency virus 1, UniProt Q72547, M184V/P119S/T165A); test: Inhibition of HIV1 Reverse transcriptase P119S/T165A/M184V mutant; method in brief: as §1
[7] = molecular target: Human immunodeficiency virus type 1 reverse transcriptase (Human immunodeficiency virus 1, UniProt Q72547, M184V); test: Inhibition of HIV1 Reverse transcriptase M184V mutant; method in brief: as §1
[8] = molecular target: Human immunodeficiency virus type 1 reverse transcriptase (Human immunodeficiency virus 1) (UniProt Q72547); test: Ratio of Ki to Km for wild-type HIV1 Reverse transcriptase; method in brief: as §1
[9] = molecular target: Human immunodeficiency virus type 1 reverse transcriptase (Human immunodeficiency virus 1, UniProt Q72547); test: Inhibition of wild-type HIV1 Reverse transcriptase
Method in brief: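 Same steady-state dTTP incorporation reaction: 250 nM DNA 23-mer/RNA 36-mer primer/template, 2.5 nM RT, Tris-HCl pH 8.0/NaCl/MgCl2/DTT/BSA buffer, 37°C. The analog triphosphate inhibitor was added at various concentrations. Apparent dTTP Km was measured at each inhibitor level to derive Ki, and Ki/Km(dTTP) was used as an inhibition-efficiency index.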

[10] = system: Human immunodeficiency virus type 1 reverse transcriptase (Human immunodeficiency virus 1), Q72547 [P119S,M184V]; test: Ratio of Ki to Km for HIV1 Reverse transcriptase P119S/M184V mutant; method in brief: as §1
[11] = molecular target: Human immunodeficiency virus type 1 reverse transcriptase (Human immunodeficiency virus 1, UniProt Q72547, M184V/T165A); test: Inhibition of HIV1 Reverse transcriptase T165A/M184V mutant; method in brief: as §1
[12] = molecular target: Human immunodeficiency virus type 1 reverse transcriptase (Human immunodeficiency virus 1, UniProt Q72547, P119S/T165A); test: Inhibition of HIV1 Reverse transcriptase P119S/T165A mutant; method in brief: as §1
[13] = system: Human immunodeficiency virus type 1 reverse transcriptase (Human immunodeficiency virus 1), Q72547 [P119S,T165A]; test: Ratio of Ki to Km for HIV1 Reverse transcriptase P119S/T165A mutant; method in brief: as §1
[14] = system: Human immunodeficiency virus type 1 reverse transcriptase (Human immunodeficiency virus 1), Q72547 [T165A,M184V]; test: Ratio of Ki to Km for HIV1 Reverse transcriptase T165A/M184V mutant; method in brief: as §1
[15] = molecular target: Human immunodeficiency virus type 1 reverse transcriptase (Human immunodeficiency virus 1, UniProt Q72547, T165A); test: Inhibition of HIV1 Reverse transcriptase T165A mutant; method in brief: as §1
[16] = system: Human immunodeficiency virus type 1 reverse transcriptase (Human immunodeficiency virus 1), Q72547 [P119S]; test: Ratio of Ki to Km for HIV1 Reverse transcriptase P119S mutant; method in brief: as §1
[17] = molecular target: Human immunodeficiency virus type 1 reverse transcriptase (Human immunodeficiency virus 1, UniProt Q72547, M184V/P119S); test: Inhibition of HIV1 Reverse transcriptase P119S/M184V mutant; method in brief: as §1
[18] = system: Human immunodeficiency virus type 1 reverse transcriptase (Human immunodeficiency virus 1), Q72547 [M184V]; test: Ratio of Ki to Km for HIV1 Reverse transcriptase M184V mutant; method in brief: as §1
[19] = system: Human immunodeficiency virus type 1 reverse transcriptase (Human immunodeficiency virus 1), Q72547 [P119S,T165A,M184V]; test: Ratio of Ki to Km for HIV1 Reverse transcriptase P119S/T165A/M184V mutant; method in brief: as §1
[20] = molecular target: Human immunodeficiency virus type 1 reverse transcriptase (Human immunodeficiency virus 1, UniProt Q72547, P119S); test: Inhibition of HIV1 Reverse transcriptase P119S mutant; method in brief: as §1
[21] = system: Cc1cn([C@H]2C[C@H](O)[C@@H](COP(=O)(O)OP(=O)(O)OP(=O)(O)O)O2)c(=O)[nH]c1=O; test: Ratio of Kcat to Km for HIV1 Reverse transcriptase P119S/T165A mutant; settings: Human immunodeficiency virus 1
[22] = system: Cc1cn([C@H]2C[C@H](O)[C@@H](COP(=O)(O)OP(=O)(O)OP(=O)(O)O)O2)c(=O)[nH]c1=O; test: Activity of HIV1 Reverse transcriptase P119S/T165A mutant; settings: Human immunodeficiency virus 1
[23] = system: Human immunodeficiency virus 1; test: Antiviral activity against HIV1 pNL4-3 harboring Reverse transcriptase P119S/T165A mutant gene infected in TZM-bl cells after 72 hrs by luciferase assay; type: functional, organism-based; settings: Human immunodeficiency virus 1, pNL4-3, TZM-bl
Method in brief: (§2)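 TZM-bl cells (LTR-driven luciferase reporter) at 5 × 10^4 per well in RPMI 1640 with 10% dialyzed FBS. They were preincubated 16 h at 37°C with a range of 4′-Ed4T, d4T, 3TC or AZT, then infected with NL4-3-derived clones at MOI 0.01. After 72 h, lysates were read for luciferase, with uninfected background subtracted. EC50 is from % of no-drug signal, reported as mean ± SD of three experiments.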

[24] = system: Human immunodeficiency virus 1; test: Antiviral activity against HIV1 pNL4-3 harboring Reverse transcriptase P119S/T165A/M184V mutant gene infected in TZM-bl cells after 72 hrs by luciferase assay; type: functional, organism-based; settings: Human immunodeficiency virus 1, pNL4-3, TZM-bl; method in brief: as §2
[25] = system: Human immunodeficiency virus 1; test: Antiviral activity against HIV1 pNL4-3 harboring Reverse transcriptase M184V mutant gene infected in TZM-bl cells after 72 hrs by luciferase assay; type: functional, organism-based; settings: Human immunodeficiency virus 1, pNL4-3, TZM-bl; method in brief: as §2
[26] = system: Human immunodeficiency virus 1; test: Antiviral activity against HIV1 pNL4-3 harboring Reverse transcriptase T165A/M184V mutant gene infected in TZM-bl cells after 72 hrs by luciferase assay; type: functional, organism-based; settings: Human immunodeficiency virus 1, pNL4-3, TZM-bl; method in brief: as §2
[27] = system: Human immunodeficiency virus 1; test: Antiviral activity against HIV1 pNL4-3 harboring Reverse transcriptase P119S/M184V mutant gene infected in TZM-bl cells after 72 hrs by luciferase assay; type: functional, organism-based; settings: Human immunodeficiency virus 1, pNL4-3, TZM-bl; method in brief: as §2
[28] = system: Human immunodeficiency virus 1; test: Antiviral activity against wild-type HIV1 pNL4-3 infected in TZM-bl cells by luciferase assay; type: functional, organism-based; settings: Human immunodeficiency virus 1, pNL4-3, TZM-bl; method in brief: as §2
[29] = system: Human immunodeficiency virus 1; test: Antiviral activity against HIV1 pNL4-3 harboring Reverse transcriptase P119S mutant gene infected in TZM-bl cells after 72 hrs by luciferase assay; type: functional, organism-based; settings: Human immunodeficiency virus 1, pNL4-3, TZM-bl; method in brief: as §2
[30] = system: Human immunodeficiency virus 1; test: Antiviral activity against HIV1 pNL4-3 harboring Reverse transcriptase T165A mutant gene infected in TZM-bl cells after 72 hrs by luciferase assay; type: functional, organism-based; settings: Human immunodeficiency virus 1, pNL4-3, TZM-bl; method in brief: as §2
[31] = system: Human immunodeficiency virus 1; test: Antiviral activity against HIV1 pNL4-3 harboring chimeric pTKD infected in TZM-bl cells after 72 hrs by luciferase assay; type: functional, organism-based; settings: Human immunodeficiency virus 1, pNL4-3, TZM-bl; method in brief: as §2
[32] = system: Cc1cn([C@H]2C[C@H](O)[C@@H](COP(=O)(O)OP(=O)(O)OP(=O)(O)O)O2)c(=O)[nH]c1=O; test: Ratio of Kcat to Km for HIV1 Reverse transcriptase M184V mutant; settings: Human immunodeficiency virus 1
[33] = system: Cc1cn([C@H]2C[C@H](O)[C@@H](COP(=O)(O)OP(=O)(O)OP(=O)(O)O)O2)c(=O)[nH]c1=O; test: Activity of HIV1 Reverse transcriptase M184V mutant; settings: Human immunodeficiency virus 1

“Human immunodeficiency virus type 1 reverse transcriptase (Human immunodeficiency virus 1) (from UniProt Q72547) T165A” gave a kcat/Km (10'-2/microM/s) [1] of 2.7, a Km [2] of 0.1 µM and a kcat [2] of 2.7 ×10⁻⁵ /s.

Work on “Human immunodeficiency virus type 1 reverse transcriptase (Human immunodeficiency virus 1) (from UniProt Q72547) P119S” yielded a kcat/Km (10'-2/microM/s) [3] of 2.5, a Km [4] of 0.13 µM and a kcat [4] of 3.3 ×10⁻⁴ /s.

`C=C[C@@]1(COP(=O)(O)OP(=O)(O)OP(=O)(O)O)C=C[C@H](n2cc(C)c(=O)[nH]c2=O)O1` was tested, and the Ki/Km [5] was 0.8, the pKi [6] was 6.14 and the pKi [7] was 6.68. It also gave a Ki/Km [8] of 0.45, a pKi [9] of 7.27 and a Ki/Km [10] of 3.6. It also gave a pKi [11] of 6.18, a pKi [12] of 7.62 and a Ki/Km [13] of 0.34. For the same compound, the Ki/Km [14] was 6, the pKi [15] was 7.10 and the Ki/Km [16] was 0.85. It also gave a pKi [17] of 6.19, a Ki/Km [18] of 1.7 and a Ki/Km [19] of 4.9. The pKi [20] was 6.96.

In the case of “Human immunodeficiency virus type 1 reverse transcriptase (Human immunodeficiency virus 1) (from UniProt Q72547) P119S,T165A”, the kcat/Km (10'-2/microM/s) [21] was 5.1, the Km [22] was 0.07 µM and the kcat [22] was 3.6 ×10⁻⁴ /s.

Work on `C=C[C@@]1(CO)C=C[C@H](n2cc(C)c(=O)[nH]c2=O)O1` yielded a pEC50 [23] of 6.46, a pEC50 [24] of 5.71 and a pEC50 [25] of 6.01. It also gave a pEC50 [26] of 5.88, a pEC50 [27] of 5.86 and a pEC50 [28] of 6.43. The pEC50 [29] was 6.29, the pEC50 [30] was 6.24 and the pEC50 [31] was 5.68.

Work on “Human immunodeficiency virus type 1 reverse transcriptase (Human immunodeficiency virus 1) (from UniProt Q72547) M184V” yielded a kcat/Km (10'-2/microM/s) [32] of 2.6 and a kcat [33] of 3.1 ×10⁻⁴ /s.

Work on `Cc1cn([C@H]2C=C[C@@H](CO)O2)c(=O)[nH]c1=O` [STAVUDINE] yielded a pEC50 [23] of 5.61, a pEC50 [24] of 5.89 and a pEC50 [25] of 5.85. It also gave a pEC50 [26] of 5.82, a pEC50 [27] of 5.81 and a pEC50 [28] of 5.90. It also gave a pEC50 [29] of 5.84, a pEC50 [30] of 5.84 and a pEC50 [31] of 6.00.
